Experimental data from PMC11909909 (BMC Pharmacology & Toxicology, 2025).

Key:
[1] = Pharmacokinetics after a single 150 mg oral dose, fasting or postprandial; format: in vivo, healthy Chinese subjects
Outline: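 Healthy volunteers, 50 per fasting or fed trial, in a randomized two-sequence (TRTR/RTRT), four-period, fully replicated crossover with a 7-day washout. Each dose was one 150 mg capsule with 240 mL warm boiled water, given fed after a ~950 kcal high-fat meal. 18 venous samples per period to 48 h in precooled EDTA-K2 tubes, spun 1700g 10 min 4 °C, plasma stored ≤−60 °C. Total-dabigatran range 1.000–300.0 ng/mL; parameters per subject.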

[2] = tested on: coagulation parameters (PT, PTA, APTT, TT); experiment: Coagulation parameters; format: in vivo, healthy Chinese subjects; details: for PT / TT / APTT / PTA: mean ± SD

Row | Tmax ([1]; after a high-fat meal, median, both formulations) [h] | Tmax ([1]; human, plasma, oral, 150 mg) [h] | SMILES | change of TT values after administration ([2]; both fasting and postprandial) | PT ([2]; fasting, fourth periodicity, n = 48, screening 13.01 ± 0.490) [s] | TT ([2]; fasting, fourth periodicity, n = 48, screening 17.71 ± 0.880) [s] | APTT ([2]; fasting, fourth periodicity, n = 48, screening 36.22 ± 3.090) [s] | PTA ([2]; fasting, fourth periodicity, n = 48, screening 101.7 ± 7.960) [%] | PT ([2]; fasting, second periodicity, n = 50, screening 13.01 ± 0.490) [s] | TT ([2]; fasting, second periodicity, n = 50, screening 17.71 ± 0.880) [s] | APTT ([2]; fasting, second periodicity, n = 50, screening 36.22 ± 3.090) [s] | PTA ([2]; fasting, second periodicity, n = 50, screening 101.7 ± 7.960) [%] | PT ([2]; postprandial, fourth periodicity, n = 50, screening 12.62 ± 0.570) [s] | TT ([2]; postprandial, fourth periodicity, n = 50, screening 17.63 ± 0.940) [s] | APTT ([2]; postprandial, fourth periodicity, n = 50, screening 36.25 ± 2.860) [s] | PTA ([2]; postprandial, fourth periodicity, n = 50, screening 108.9 ± 10.58) [%] | PT ([2]; postprandial, second periodicity, n = 50, screening 12.62 ± 0.570) [s] | TT ([2]; postprandial, second periodicity, n = 50, screening 17.63 ± 0.940) [s] | APTT ([2]; postprandial, second periodicity, n = 50, screening 36.25 ± 2.860) [s] | PTA ([2]; postprandial, second periodicity, n = 50, screening 108.9 ± 10.58) [%]
1 | 4 | 2.5 | [H]/N=C(/N)c1ccc(NCc2nc3cc(C(=O)N(CCC(=O)O)c4ccccn4)ccc3n2C)cc1 [dabigatran] |  |  |  |  |  |  |  |  |  |  |  |  |  |  |  |  | 
2 |  |  | CCCCCCOC(=O)N=C(N)c1ccc(NCc2nc3cc(C(=O)N(CCC(=O)OCC)c4ccccn4)ccc3n2C)cc1 [dabigatran etexilate] | increased more significantly | 13.07 ± 0.488 | 20.73 ± 2.099 | 36.61 ± 3.352 | 101.2 ± 8.167 | 12.89 ± 0.475 | 19.58 ± 1.976 | 36.71 ± 3.947 | 104.4 ± 8.741 | 12.82 ± 0.479 | 21.30 ± 2.537 | 36.22 ± 2.746 | 105.5 ± 8.808 | 13.14 ± 0.504 | 20.78 ± 2.490 | 36.06 ± 2.660 | 100.2 ± 8.297
